Measurements from different studies.
Lines come from different studies, so protocols differ.
Cell line: MCF7
Observed: cell growth or viability

With `O=C(C=Cc1cccs1)c1ccc(OCCCOc2ccc(C(=O)C=Cc3cccs3)cc2)cc1` the IC50 was 4.05 µM (MTT; 48 h).
`O=[N+]([O-])c1cc(I)c(O)c(C=NNc2ccccc2)c1` gave an IC50 of 7.76 µM (MTT; 24 h).
The IC50 of `CCOC(=O)c1c(C)nc2ccc(-c3ccc(F)cc3)cc2c1O` is reported as 11 µM (MTT; 48 h).
`O=C1CSC(=Nc2cc([N+](=O)[O-])ccc2[N+](=O)[O-])N1c1nnc(-c2ccc(C(F)(F)F)cc2N=C2SCC(=O)N2c2cc([N+](=O)[O-])ccc2[N+](=O)[O-])s1` gave an IC50 of 83.4 µM (MTT).
The IC50 of `Nc1ccn([C@@H]2O[C@H](CO)[C@@H](O)C2(F)F)c(=O)n1` is reported as 2.75 µg/mL (MTT; 24 h).
With `Cc1cccc([N+](=O)[O-])c1N=C1SCC(=O)N1c1nnc(-c2ccc(C(F)(F)F)cc2N=C2SCC(=O)N2c2c(C)cccc2[N+](=O)[O-])s1` the IC50 was 53.2 µM (MTT).
`CO[C@H]1[C@H](O[C@H]([C@H]2O[C@@H](n3ccc(=O)[nH]c3=O)[C@H](O)[C@@H]2O)[C@H](NCCCNC(=O)[C@@H](NC(=O)[C@@H](NC(=O)N[C@H](C(=O)O)C(C)C)[C@@H]2CCN=C(N)N2)[C@@H](OC(=O)CCCCCCCCCCCCN(O)C(=N)N)C(C)C)C(=O)O)O[C@H](CN)[C@H]1O` has an IC50 of 0.95 µM (WST-1).
The IC50 of `C(=N\Nc1cc(N/N=C/c2ccc3ccccc3n2)ncn1)/c1ccc2ccccc2n1` is reported as 34.3 µM (MTT; 48 h).
For `CC(=O)O[C@@H]1[C@@H](OC(C)=O)[C@H](OC(C)=O)CO[C@H]1n1cc(Cn2c(C(=O)/C=C/c3ccc(F)cc3)nc3ccccc32)nn1`, the IC50 was 2.98 µM (LDH; 48 h).
`C/C(=N\C(=O)/N=C(\C)c1c(O)c2ccccc2oc1=O)c1c(O)c2ccccc2oc1=O` has an IC50 of 14.6 µM (MTT; 48 h).
`C(=N\Nc1cc(N/N=C/c2cccc3cccnc23)nc(-c2ccccc2)n1)/c1cccc2cccnc12` has an IC50 of 10.4 µM (MTT; 48 h).
For `NNc1nc2c(Cl)cc(Cl)cc2c(=O)n1-c1ccc(Cl)cc1`, the IC50 was > 200 µM (MTT; 48 h).
With `Fc1ccc2c(-c3nnc(Cc4ccccc4)s3)nn(Cc3ccc(Cl)cc3Cl)c2c1` the IC50 was 89.3 µM (48 h).
`COc1ccc(N(Cc2csc(-c3ccc(Br)cc3)n2)C(=O)CCCCCC(=O)NO)cc1` has an IC50 of 9.21 µM (MTT; 72 h).
For `Cc1ccc(NNc2nc3ccc(Br)cc3c(=O)n2-c2ccccc2)cc1`, the IC50 was > 200 µM (MTT; 48 h).
`CNC(=S)N/N=C/c1cccc2cc3ccccc3nc12` has an IC50 of 18.8 µM (MTT; 48 h).
The IC50 of `CCOC(=O)C(=CNc1ccc(Oc2ccccc2)cc1)C(=O)OCC` is reported as 102 µM (MTT; 24 h).
With `CC(=O)O[C@@]12CO[C@@H]1C[C@H](O)[C@@]1(C)C(=O)[C@H](O)C3=C(C)[C@@H](OC(=O)[C@H](O)[C@@H](NC(=O)OC(C)(C)C)c4ccccc4)C[C@@](O)([C@@H](OC(=O)c4ccccc4)[C@H]21)C3(C)C` the IC50 was 92.5 µM (MTT; 48 h).
For `Cc1nc2ccc(-c3ccc(F)c(F)c3)cc2c(O)c1C(=O)O`, the IC50 was ≥ 100 µM (MTT; 48 h).
`COc1cc(C2C3=C(Nc4nc(SC)[nH]c(=O)c42)c2ccccc2C3=O)ccc1O` (stereo not shown) has an IC50 of > 1000 µM (MTT; 72 h).
With `C[C@H]1[C@H](C)CC[C@]2(C)CC[C@]3(C)C(=CC(=O)[C@@H]4[C@@]5(C)CC[C@@H](O)[C@](C)(C(=O)NCc6cn(-c7ccccc7)nn6)[C@@H]5CC[C@]43C)[C@H]12` the IC50 was 124 µM (MTT; 24 h).
`COc1cc(C=O)ccc1OC1=C(Cl)C(=O)c2ccccc2C1=O` has an IC50 of 41.5 µg/mL (MTT; 24 h).
`COc1cccc2c1C(=O)c1c(O)c3c(c(O)c1C2=O)C[C@@](O)(C(=O)CO)C[C@@H]3O[C@H]1C[C@H](N)[C@H](O)[C@H](C)O1` gave an IC50 of 0.5 µM (MTT; 48 h).
`Cc1nnc(-c2nn(Cc3ccc(Cl)cc3Cl)c3ccccc23)o1` has an IC50 of 19.8 µM (48 h).
`C[C@H]1[C@H](C)CC[C@]2(C)CC[C@]3(C)C(=CC(=O)[C@@H]4[C@@]5(C)CC[C@@H](O)[C@](C)(C(=O)NCc6cn(-c7ccc(F)cc7)nn6)[C@@H]5CC[C@]43C)[C@H]12` has an IC50 of 76.4 µM (MTT; 24 h).
With `C/C(=N\C1CCCCC1/N=C(\C)c1c(O)c2ccccc2oc1=O)c1c(O)c2ccccc2oc1=O` (stereo not shown) the IC50 was 66.4 µM (MTT; 48 h).
`CCC(C(=O)N1C(=O)C(=Nc2ccc(Cl)cc2Br)c2ccccc21)c1ccccc1` (stereo not shown) has an IC50 of 34.2 µM (MTT; 48 h).
For `CNc1cccc(Nc2nc(-c3ccncc3)nc3c2CNCC3)c1`, the IC50 was > 100 µM (MTT).
`S=C(N/N=C/c1cccc2cc3ccccc3nc12)Nc1ccccc1` has an IC50 of > 50 µM (MTT; 48 h).
`O=C(NCc1ccc(OC(F)(F)F)cc1)c1cn(Cc2ccc(F)cc2)c2ccc(Oc3ccccc3)cc2c1=O` gave an IC50 of 343 µM (MTT; 24 h).
The IC50 of `O=[N+]([O-])c1ccc(O)c(C=NNc2ccc(Br)cc2)c1` is reported as 8.67 µM (MTT; 24 h).
For `NS(=O)(=O)c1ccc(-n2nc(C(=O)NN=Cc3ccc(O)cc3)cc2-c2ccccc2)cc1`, the IC50 was 16.9 µM (fluorescence; 48 h).
`COc1cccc2c1C(=O)c1c(O)c3c(c(O)c1C2=O)C[C@@](O)(C(=O)CO)C[C@@H]3O[C@H]1C[C@H](N)[C@H](O)[C@H](C)O1` has an IC50 of 1.81 µM (LDH; 48 h).
For `CC(C)c1cccc(C(C)C)c1N=C1C(=O)N(Cc2ccc(Br)cc2)c2ccccc21`, the IC50 was 52.6 µM (MTT; 48 h).
The IC50 of `O=C(/C=C/c1ccc(F)cc1)c1nc2ccccc2n1Cc1cn([C@@H]2OC[C@@H](O)[C@H](O)[C@H]2O)nn1` is reported as 2.06 µM (LDH; 48 h).
`CC(=NNC(=O)c1cc(-c2ccccc2)n(-c2ccc(S(N)(=O)=O)cc2)n1)c1ccc(C)cc1` has an IC50 of 18.5 µM (fluorescence; 48 h).
`CCc1ccc(N=C2C(=O)Nc3ccccc32)cc1` gave an IC50 of 51.7 µM (MTT; 48 h).
`CC1=CC(=O)C(C(C)C)=CC1=O` gave an IC50 of 9.8 µM (SRB; 48 h).
With `c1ccc(Cc2nnc(-c3nn(Cc4ccccc4)c4ccccc34)o2)cc1` the IC50 was 114 µM (48 h).
The IC50 of `COc1cccc2c1C(=O)c1c(O)c3c(c(O)c1C2=O)C[C@@](O)(C(=O)CO)C[C@@H]3O[C@H]1C[C@H](N)[C@H](O)[C@H](C)O1` is reported as 3.94 µM (MTT; 24 h).
For `O=C1Nc2ccccc2/C1=N/N=C/c1cccc([N+](=O)[O-])c1`, the IC50 was 22.8 µg/mL (MTT; 48 h).
For `O=[N+]([O-])c1cc(I)c(O)c(C=NNc2ccc(C(F)(F)F)cc2)c1`, the IC50 was 8.56 µM (MTT; 24 h).
`CN(C)c1cccc(Nc2nc(-c3ccncc3)nc3c2CNCC3)c1` gave an IC50 of 46.4 µM (MTT).
`FC(F)(F)c1ccc(-c2noc(-c3nn(Cc4ccc(Cl)cc4Cl)c4ccccc34)n2)cc1` gave an IC50 of 166 µM (48 h).
The IC50 of `Cc1cccc(N=C2C(=O)Nc3ccccc32)c1` is reported as 73.4 µM (MTT; 48 h).
The IC50 of `CN1CCC(NC2CCc3[nH]c4c(C(N)=O)ccc(-c5ccccc5Cl)c4c3C2)CC1` (stereo not shown) is reported as 0.0164 µM (96 h).
`O=C1Nc2ccccc2C1=Nc1ccccc1I` gave an IC50 of 42.6 µM (MTT; 48 h).
`COc1cc(C=NNC(=O)c2cc(-c3ccccc3)n(-c3ccc(S(N)(=O)=O)cc3)n2)cc(OC)c1OC` gave an IC50 of 21.6 µM (fluorescence; 48 h).
The IC50 of `COc1cccc2c1C(=O)c1c(O)c3c(c(O)c1C2=O)C[C@@](O)(C(=O)CO)C[C@@H]3O[C@H]1C[C@H](N)[C@H](O)[C@H](C)O1` is reported as 34.3 µM (MTT).
For `O=C1C(=Nc2ccccc2Br)c2ccccc2N1Cc1ccccc1`, the IC50 was 2.16 µM (MTT; 48 h).
The IC50 of `NNc1nc2ccc(Br)cc2c(=O)n1-c1ccc(Cl)cc1` is reported as 12.8 µM (MTT; 48 h).
The IC50 of `CC(C)c1cccc(C(C)C)c1N=C1C(=O)N(Cc2ccccc2)c2ccccc21` is reported as 12.6 µM (MTT; 48 h).
`O=C1CSC(=Nc2cc(C(F)(F)F)ccc2-c2nnc(N3C(=O)CSC3=Nc3ccc([N+](=O)[O-])cc3)s2)N1c1ccc([N+](=O)[O-])cc1` gave an IC50 of 79.5 µM (MTT).
`O=C1C(=Nc2ccc(Cl)cc2)c2ccccc2N1Cc1cccc(Cl)c1` gave an IC50 of 9.41 µM (MTT; 48 h).
With `CC(C)Cc1ccc([C@H](C)C(=O)O)cc1` the IC50 was 399 µM (SRB; 72 h).
